From ChEMBL document CHEMBL1124180, “Asymmetric synthesis and properties of the enantiomers of the antibacterial agent 7-(3-aminopyrrolidin-1-yl)-1-(2,4-difluorophenyl)-1,4-dihydro-6- fluoro-4-oxo-1,8-naphthyridine-3-carboxylic acid hydrochloride” (J Med Chem, 1988)

What was measured:
Cutibacterium acnes = assay: In vitro activity against Propionibacterium acnes (132); assay type: functional
How it was run: (§1)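 MIC determined under anaerobic conditions on Wilkins-Chalgren agar.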

Staphylococcus aureus [1] = assay: In vitro activity against Staphylococcus aureus(45 RAR2); assay type: functional
How it was run: (§2)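 MIC determined by agar dilution on brain-heart infusion agar under aerobic conditions.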

Fusobacterium nucleatum = assay: In vitro activity against Fusobacterium nucleatum (ATCC 25586); assay type: functional; how it was run: as §1
Escherichia coli [2] = assay: In vitro activity against Escherichia coli (H560); assay type: functional
How it was run: (§3)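 MIC for aerobic bacteria, measured on brain-heart infusion agar.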

Peptostreptococcus = assay: In vitro activity against Peptostreptococcus sp.(TB-11); assay type: functional
How it was run: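 MIC for anaerobic bacteria, measured on Wilkins-Chalgren agar.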

Klebsiella pneumoniae = assay: In vitro activity against Klebsiella pneumoniae (ATCC 8045).; assay type: functional; how it was run: as §2
Clostridioides difficile [3] = assay: In vitro activity against Clostridium difficile (ATCC 9689); assay type: functional
Bacteroides fragilis [4] = assay: In vitro activity against Bacteroides fragilis (SFM2906A); assay type: functional; how it was run: as §1
Streptococcus equinus = assay: In vitro activity against Streptococcus bovis (A5169).; assay type: functional; how it was run: as §2
Hoylesella loescheii = assay: In vitro activity against Bacteroides loescheii (ATCC 15930).; assay type: functional; how it was run: as §1
Escherichia coli [5] = assay: In vitro activity against Escherichia coli (DC-2); assay type: functional; how it was run: as §3
Escherichia coli [6] = assay: In vitro activity against Escherichia coli Juhl; assay type: functional; how it was run: as §3
[7] = tested on: Bacteroides thetaiotaomicron; assay: In vitro activity against Bacteroides thetaiotaomicron (SFM2975-2); assay type: functional; how it was run: as §1
Staphylococcus aureus [8] = assay: In vitro activity against Staphylococcus aureus (A5177); assay type: functional; how it was run: as §2
Phocaeicola vulgatus [9] = assay: In vitro activity against Bacteroides vulgatus(792); assay type: functional; how it was run: as §1
Prevotella disiens = assay: In vitro activity against Bacteroides disiens (ATCC 29426); assay type: functional; how it was run: as §1
Staphylococcus aureus [10] = assay: In vitro activity against Staphylococcus aureus(CMX 503A); assay type: functional; how it was run: as §2
Streptococcus pyogenes [11] = assay: In vitro activity against Streptococcus pyogenes (2548 INDUC).; assay type: functional; how it was run: as §2
Clostridium perfringens [12] = assay: In vitro activity against Clostridium perfringens (SFBC 2026); assay type: functional
[13] = tested on: Bacteroides thetaiotaomicron; assay: In vitro activity against Bacteroides thetaiotaomicron (106); assay type: functional; how it was run: as §1
Streptococcus pyogenes [14] = assay: In vitro activity against Streptococcus pyogenes (EES61); assay type: functional; how it was run: as §2
Escherichia coli [15] = assay: In vitro activity against Escherichia coli (KNK437); assay type: functional; how it was run: as §3
Burkholderia cepacia = assay: In vitro activity against Pseudomonas cepacia (296I); assay type: functional; how it was run: as §2
[16] = tested on: Prevotella melaninogenica; assay: In vitro activity against Bacteroides melaninogenicus (ATCC 25845).; assay type: functional; how it was run: as §1
[17] = tested on: Bacteroides thetaiotaomicron; assay: In vitro activity against Bacteroides thetaiotaomicron (ATCC 29742); assay type: functional; how it was run: as §1
Enterococcus faecium = assay: In vitro activity against Enterococcus faecium (ATCC 8043).; assay type: functional; how it was run: as §2
Providencia stuartii = assay: In vitro activity against Providencia stuartii (CMX 640); assay type: functional; how it was run: as §2
Parvimonas micra [18] = assay: In vitro activity against Peptostreptococcus micros (ATCC 33270).; assay type: functional; how it was run: as §1
Escherichia coli [19] = assay: In vitro activity against Escherichia coli (SS).; assay type: functional; how it was run: as §3
[20] = tested on: Peptoniphilus asaccharolyticus; assay: In vitro activity against Peptococcus asaccharolyticus (ATCC 14963).; assay type: functional; how it was run: as §1
Clostridioides difficile [21] = assay: In vitro activity against Clostridium difficile (ATCC 17857); assay type: functional
Bacteroides fragilis [22] = assay: In vitro activity against Bacteroides fragilis (SFM2975-7); assay type: functional; how it was run: as §1
Bacteroides fragilis [23] = assay: In vitro activity against Bacteroides fragilis (105AT25285); assay type: functional; how it was run: as §1
Staphylococcus aureus [24] = assay: In vitro activity against Staphylococcus aureus(45); assay type: functional; how it was run: as §2
Pseudomonas aeruginosa [25] = assay: In vitro activity against Pseudomonas aeruginosa (K799/WT).; assay type: functional; how it was run: as §2
Streptococcus agalactiae = assay: In vitro activity against Streptococcus agalactiae (CMX 508).; assay type: functional; how it was run: as §2
Bacteroides fragilis [26] = assay: In vitro activity against Bacteroides fragilis (784); assay type: functional; how it was run: as §1
Veillonella parvula = assay: In vitro activity against Veillonella parvula (ATCC 10790); assay type: functional
How it was run: (§4)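 Anaerobic MICs measured by agar dilution on Wilkins-Chalgren agar.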

Micrococcus luteus [27] = assay: In vitro activity against Micrococcus luteus (ATCC 4698); assay type: functional; how it was run: as §2
Bacteroides fragilis [28] = assay: In vitro activity against Bacteroides fragilis (UC-2); assay type: functional; how it was run: as §1
Fusobacterium = assay: In vitro activity against Fusobacterium sp.(GS-10); assay type: functional; how it was run: as §1
Acinetobacter sp. = assay: In vitro activity against Acinetobacter sp.(CMX 669).; assay type: functional; how it was run: as §2
Clostridium perfringens [29] = assay: In vitro activity against Clostridium perfringens (104AT13124); assay type: functional
[30] = tested on: Staphylococcus epidermidis; assay: In vitro activity against Staphylococcus epidermidis (3519); assay type: functional; how it was run: as §2
Staphylococcus aureus [31] = assay: In vitro activity against Staphylococcus aureus(ATCC 6538P); assay type: functional; how it was run: as §2
Phocaeicola vulgatus [32] = assay: In vitro activity against Bacteroides vulgatus(SFBC 2375); assay type: functional; how it was run: as §1
Clostridium perfringens [33] = assay: In vitro activity against Clostridium perfringens (788); assay type: functional
[34] = tested on: Bacteroides thetaiotaomicron; assay: In vitro activity against thetaiotaomicron (ATCC 29741); assay type: functional; how it was run: as §4
Thomasclavelia ramosa = assay: In vitro activity against Clostridium romosum (7); assay type: functional
Pseudomonas aeruginosa [35] = assay: In vitro activity against Pseudomonas aeruginosa (BMH10); assay type: functional; how it was run: as §2
Micrococcus luteus [36] = assay: In vitro activity against Micrococcus luteus (ATCC 9341); assay type: functional; how it was run: as §2
Klebsiella aerogenes = assay: In vitro activity against Enterobacter aerogenes (ATCC 13048).; assay type: functional; how it was run: as §2
Staphylococcus aureus [37] = assay: In vitro activity against Staphylococcus aureus(CMX 686B); assay type: functional; how it was run: as §2
Finegoldia magna = assay: In vitro activity against Peptococcus magnus (ATCC 29328); assay type: functional; how it was run: as §1
Staphylococcus aureus [38] = assay: In vitro activity against Staphylococcus aureus(CMX 553); assay type: functional; how it was run: as §2
Streptococcus pyogenes [39] = assay: In vitro activity against Streptococcus pyogenes(930 CONST).; assay type: functional; how it was run: as §2
Pseudomonas aeruginosa [40] = assay: In vitro activity against Pseudomonas aeruginosa (A5007).; assay type: functional; how it was run: as §2
Prevotella bivia = assay: In vitro activity against t Bacteroides bivius(B 6140); assay type: functional; how it was run: as §4
Bacteroides fragilis [41] = assay: In vitro activity against Bacteroides fragilis (SFM2929-1); assay type: functional; how it was run: as §1
[42] = tested on: Peptostreptococcus anaerobius; assay: In vitro activity against Peptostreptococcus anaerobius (ATCC 27337); assay type: functional; how it was run: as §1
Mus musculus [43] = assay: In vivo activity against Pseudomonas aeruginosa A5007 (100X LD50), administered po( each compound tested at 3 doses with 10 animals); assay type: functional
How it was run: (§5)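 Mice were challenged intraperitoneally with the organism. The compound was given orally as a total dose split into equal portions at 1 and 5 h post-infection. Three doses were used, with 10 animals per dose.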

[44] = tested on: Bacteroides thetaiotaomicron; assay: microbe, parasite or virus in culture; details: ATCC 29741
Mus musculus [45] = assay: In vivo activity against Escherichia coli Juhl(100X LD50), when administered po( each compound tested at 3 doses with 10 animals); assay type: functional; how it was run: as §5
Mus musculus [46] = assay: In vivo activity against Escherichia coli Juhl(100X LD50), when administered sc( each compound tested at 3 doses with 10 animals); assay type: functional
How it was run: (§6)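 Mice were challenged intraperitoneally with the organism. The compound was given subcutaneously as a total dose split into equal portions at 1 and 5 h post-infection. Three doses were used, with 10 animals per dose.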

Parvimonas micra [47] = assay: In vitro activity against Peptostreptococcus micros (ATCC 33270); assay type: functional; how it was run: as §1
Mus musculus [48] = assay: In vivo activity against Pseudomonas aeruginosa A5007 (100X LD50), administered sc ( each compound tested at 3 doses with 10 animals); assay type: functional; how it was run: as §6

Cl.N[C@@H]1CCN(c2nc3c(cc2F)c(=O)c(C(=O)O)cn3-c2ccc(F)cc2F)C1
6.2 µg/mL: MIC (Burkholderia cepacia)
8 µg/mL: MIC [13] | MIC [17] | MIC [34]
2 µg/mL: MIC (Fusobacterium nucleatum) | MIC (Bacteroides fragilis [4]) | MIC (Phocaeicola vulgatus [9]) | MIC (Prevotella disiens) | MIC (Bacteroides fragilis [23]) | MIC (Bacteroides fragilis [26]) | MIC (Bacteroides fragilis [28]) | MIC (Fusobacterium) | MIC (Thomasclavelia ramosa) | MIC (Prevotella bivia) | MIC (Bacteroides fragilis [41])
0.39 µg/mL: MIC (Streptococcus equinus) | MIC (Escherichia coli [5]) | MIC (Streptococcus pyogenes [14]) | MIC (Escherichia coli [15]) | MIC (Enterococcus faecium) | MIC (Pseudomonas aeruginosa [25]) | MIC (Streptococcus agalactiae) | MIC (Streptococcus pyogenes [39]) | MIC (Pseudomonas aeruginosa [40])
0.05 µg/mL: MIC (Escherichia coli [2]) | MIC (Klebsiella pneumoniae) | MIC (Escherichia coli [6]) | MIC (Staphylococcus aureus [31]) | MIC (Staphylococcus aureus [37])
3.1 µg/mL: MIC (Micrococcus luteus [36])
1.56 µg/mL: MIC (Providencia stuartii) | MIC (Micrococcus luteus [27])
4 µg/mL: MIC (Clostridioides difficile [3]) | MIC (Hoylesella loescheii) | MIC [7] | MIC (Clostridioides difficile [21]) | MIC (Bacteroides fragilis [22])
0.5 µg/mL: MIC (Peptostreptococcus) | MIC (Veillonella parvula) | MIC (Finegoldia magna) | MIC [42]
1 µg/mL: MIC (Cutibacterium acnes) | MIC [16] | MIC (Phocaeicola vulgatus [32])
0.12 µg/mL: MIC (Parvimonas micra [18])
0.2 µg/mL: MIC (Streptococcus pyogenes [11]) | MIC (Pseudomonas aeruginosa [35]) | MIC (Klebsiella aerogenes)
0.01 µg/mL: MIC (Escherichia coli [19])
0.25 µg/mL: MIC (Clostridium perfringens [12]) | MIC [20] | MIC (Clostridium perfringens [29]) | MIC (Clostridium perfringens [33])
0.1 µg/mL: MIC (Staphylococcus aureus [1]) | MIC (Staphylococcus aureus [8]) | MIC (Staphylococcus aureus [10]) | MIC (Staphylococcus aureus [24]) | MIC (Acinetobacter sp.) | MIC [30] | MIC (Staphylococcus aureus [38])

O=C(O)c1cn(C2CC2)c2cc(N3CCNCC3)c(F)cc2c1=O [CIPROFLOXACIN]
15.1 mg/kg: ED50 (Mus musculus [43])
8 µg/mL: MIC (Hoylesella loescheii) | MIC (Phocaeicola vulgatus [9]) | MIC (Bacteroides fragilis [22]) | MIC (Phocaeicola vulgatus [32]) | MIC (Bacteroides fragilis [41])
4.1 mg/kg: ED50 (Mus musculus [48])
0.25 µg/mL: MIC (Veillonella parvula) | MIC (Finegoldia magna)
0.5 µg/mL: MIC (Parvimonas micra [47])
32 µg/mL: MIC [44]
4 µg/mL: MIC (Fusobacterium nucleatum) | MIC (Bacteroides fragilis [4]) | MIC (Bacteroides fragilis [23]) | MIC (Bacteroides fragilis [26]) | MIC (Bacteroides fragilis [28]) | MIC (Fusobacterium)
1.3 mg/kg: ED50 (Mus musculus [45])
0.3 mg/kg: ED50 (Mus musculus [46])
2 µg/mL: MIC (Cutibacterium acnes) | MIC (Peptostreptococcus) | MIC (Prevotella disiens) | MIC [16] | MIC [20] | MIC (Prevotella bivia) | MIC [42]
